“And” between values parts separate entries of the source, which are not always exact repeats. Identical values can stand only once.

Assay [1] concerns the target T1, Hemoglobin HbA (Homo sapiens) (UniProt P69905+P68871). The assay is described as follows: Oxygen pressure in mmHg at which the control hemoglobin solution (no compound) was 50% saturated with oxygen. It counts as protein-complex assay. Put shortly:
(§1)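 Purified HbA from washed, lysed erythrocytes (DEAE-Sephacel, pH 8.4 Tris elution), exchanged into 50 mM HEPES pH 7.4. Stock Hb 5.4 mM mixed 1:1 with 20 mM compound in HEPES, giving final 2.7 mM Hb and 10 mM compound (about 4:1). Control is Hb mixed with buffer alone. Oxygen dissociation curves recorded on a Hem-O-Scan analyzer. P50 in mmHg at 50% saturation.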

Assay [2] deals with T1, Hemoglobin HbA (Homo sapiens). As to the kind of experiment: Oxygen pressure in mmHg at which the […] hemoglobin solution (in presence of 10 mM compound) was 50% saturated with oxygen. It counts as protein-complex assay. The method in brief:
as §1

Assay [3] can be described thus: Dose-response study in whole blood at a concentration of 10.0 mM. It counts as tissue-based. The method in brief:
(§2)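 Fresh heparinized whole blood mixed 1:1 with test compound in isosmotic 50 mM HEPES pH 7.4 containing 140 mM NaCl and 10 mM glucose. Hb after addition approximately 1.25 mM. Oxygen dissociation curves recorded on a Hem-O-Scan analyzer. P50 with compound divided by P50 of control.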

The nature of assay [4]: Dose-response study in whole blood at a concentration of 1.0 mM. It is filed as tissue-based. Put shortly: as §2
Assay [5] is described as follows: Dose-response study in whole blood at a concentration of 4.0 mM. It counts as tissue-based. The method in brief:
as §2

Assay [6] can be described thus: Dose-response study in whole blood at a concentration of 0.5 mM. It is filed as tissue-based. Put shortly: as §2
The nature of assay [7]: Dose-response study in whole blood at a concentration of 2.0 mM. It is filed as tissue-based. The method in brief: as §2

T1 sequence (P68871 2-147 partner limits assumed): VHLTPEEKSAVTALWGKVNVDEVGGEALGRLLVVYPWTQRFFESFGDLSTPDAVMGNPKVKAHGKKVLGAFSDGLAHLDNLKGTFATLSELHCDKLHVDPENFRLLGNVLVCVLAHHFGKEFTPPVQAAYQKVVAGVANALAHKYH
T1 sequence (P69905 2-142 limits assumed): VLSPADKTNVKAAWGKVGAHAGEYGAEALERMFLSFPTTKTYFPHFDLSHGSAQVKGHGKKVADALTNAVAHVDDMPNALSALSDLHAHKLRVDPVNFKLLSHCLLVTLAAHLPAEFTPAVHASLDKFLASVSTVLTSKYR

In assay [1], `Cc1ccc(NC(=O)Cc2ccc(OC(C)(C)C(=O)O)cc2)cc1` showed a P50c of 15 mmHg. In addition, the P50d in assay [2] is 40 mmHg and 41 mmHg.

On to `CC(C)(Oc1ccc(CNC(=O)c2ccccc2Cl)cc1)C(=O)O`, for which the P50c in assay [1] was found to be 19 mmHg. Besides, the P50d in assay [2] is 28 mmHg.

With `CC(C)(Oc1ccc(CC(=O)Nc2ccccc2)cc1)C(=O)O`, the P50c in assay [1] is 20.5 mmHg and 19 mmHg. Besides, the P50d in assay [2] is 63 mmHg and 54 mmHg.

Regarding `CC(C)(Oc1ccc(CNC(=O)c2cc(Cl)c(Cl)c(Cl)c2)cc1)C(=O)O`, the P50c in assay [1] was 19 mmHg (2×) and 11.5 mmHg.

Regarding `CC(C)(Oc1ccc(CCNC(=O)c2ccccc2)cc1)C(=O)O`, the P50c in assay [1] was found to be 18 mmHg. In assay [2], the P50d amounted to 32 mmHg.

Take `CC(C)(Oc1ccc(CNC(=O)c2cccc(Cl)c2)cc1)C(=O)O`: in assay [1], the P50c is 18 mmHg and 19 mmHg. The P50d in assay [2] came to 37 mmHg.

Consider `CC(C)(Oc1ccc(NC(=O)Nc2cc(Cl)c(Cl)c(Cl)c2)cc1)C(=O)O`, for which the P50c in assay [1] was 18 mmHg and 14 mmHg (2×). In addition, the P50d in assay [2] is 48 mmHg and 35 mmHg and 36 mmHg.

Consider `CC(C)(Oc1ccc(CC(=O)Nc2ccc(Cl)c(Cl)c2)cc1)C(=O)O`, for which the P50c in assay [1] was 18.2 mmHg and 18 mmHg. Further, the P50d in assay [2] is 65 mmHg.

With `CC(C)(Oc1ccc(CNC(=O)c2ccc(Cl)c(Cl)c2)cc1)C(=O)O`, the P50c in assay [1] is 19 mmHg and 18 mmHg. In addition, in assay [2], the P50d was 38.5 mmHg and 40 mmHg.

Turning to `CC(C)(Oc1ccc(CNC(=O)c2ccccc2)cc1)C(=O)O`, the P50c in assay [1] was 18 mmHg and 19 mmHg. Further, the P50d in assay [2] was 35 mmHg and 35.5 mmHg.

Consider `CC(C)(Oc1ccc(NC(=O)Nc2cc(Cl)cc(Cl)c2)cc1)C(=O)O`, for which the P50d/P50c in assay [3] came out at 2.25; in assay [4], 1.15; in assay [5], 1.84; in assay [6] it was 0.96; in assay [7], 1.7. The P50c in assay [1] was 11.8 mmHg and 18 mmHg (2×). Moreover, in assay [2], the P50d is 44 mmHg and 65 mmHg and 63 mmHg.

In the case of `CC(C)(Oc1ccc(CC(=O)Nc2cc(Cl)cc(Cl)c2)cc1)C(=O)O`, the P50d/P50c in assay [3] was determined as 2.93; in assay [4] it was 1.52; in assay [5] it was 2.72; in assay [6] it was 1.09; in assay [7], 2. For the same compound, the P50c in assay [1] is 10.3 mmHg and 11 mmHg (2×) and 19.2 mmHg (2×). Further, the P50d in assay [2] was 47 mmHg [middle of 5 runs].

With `CC(C)(Oc1ccc(CC(=O)Nc2cc(Cl)c(Cl)c(Cl)c2)cc1)C(=O)O`, the P50c in assay [1] is 12 mmHg and 19 mmHg (2×). For the same compound, in assay [2], the P50d was 37 mmHg and 60 mmHg and 63 mmHg.

`CC(C)(Oc1ccc(CC(=O)Nc2ccc(F)cc2)cc1)C(=O)O`: the P50c in assay [1] was 20 mmHg and 17.5 mmHg. Further, in assay [2], the P50d is 52 mmHg and 44 mmHg.

`CC(C)(Oc1ccc(CC(=O)Nc2c(Cl)cccc2Cl)cc1)C(=O)O` came in with a P50c in assay [1] of 18 mmHg. Further, the P50d in assay [2] is 34 mmHg and 35 mmHg.

Regarding `CC(C)(Oc1ccc(CC(=O)Nc2ccc(C(F)(F)F)cc2)cc1)C(=O)O`, the P50c in assay [1] is 20 mmHg and 17.5 mmHg (2×) and 18 mmHg. Further, the P50d in assay [2] was 44 mmHg [middle of 4 runs].

Regarding `CC(C)(Oc1ccc(CNC(=O)c2ccc(Cl)cc2)cc1)C(=O)O`, in assay [1], the P50c is 19 mmHg (2×) and 18 mmHg. The P50d in assay [2] is 48 mmHg (2×) and 49 mmHg.

Regarding `CC(C)(Oc1ccc(CC(=O)Nc2ccc(Cl)cc2)cc1)C(=O)O`, the P50c in assay [1] is 15.5 mmHg and 19 mmHg and 18.5 mmHg (2×). For the same compound, in assay [2], the P50d is 52 mmHg [middle of 4 runs].

`Cc1cc(C)cc(NC(=O)Cc2ccc(OC(C)(C)C(=O)O)cc2)c1`: the P50d/P50c in assay [3] came out at 3; in assay [4], 1.53; in assay [5], 2.61; in assay [6], 1.07; in assay [7], 1.93. For the same compound, in assay [1], the P50c was 19 mmHg and 19.2 mmHg (2×). Further, the P50d in assay [2] is 75.5 mmHg and 76.5 mmHg and 78 mmHg.

Consider `CC(C)(Oc1ccc(NC(=O)Cc2ccccc2)cc1)C(=O)O`, for which the P50c in assay [1] was 19.5 mmHg. Moreover, the P50d in assay [2] was found to be 35 mmHg.

For the compound `CC(C)(Oc1ccc(NC(=O)Cc2ccc(Cl)cc2)cc1)C(=O)O`, the P50c in assay [1] was 19 mmHg (4×) and 21 mmHg. For the same compound, the P50d in assay [2] is 44 mmHg [middle of 5 runs].

In assay [1], `CC(C)(Oc1ccc(NC(=O)Nc2ccc(Cl)c(Cl)c2)cc1)C(=O)O` displayed a P50c of 18 mmHg. Moreover, the P50d in assay [2] was determined as 32 mmHg.

`CC(C)c1ccc(NC(=O)Cc2ccc(OC(C)(C)C(=O)O)cc2)cc1`: the P50c in assay [1] was 19.5 mmHg and 19 mmHg (2×). The P50d in assay [2] is 57 mmHg and 56.5 mmHg and 57.8 mmHg.

On to `CC(C)(Oc1ccc(CCNC(=O)c2ccc(Cl)cc2)cc1)C(=O)O`, for which the P50c in assay [1] is 18 mmHg and 17 mmHg (2×) and 18.5 mmHg. Moreover, in assay [2], the P50d is 31 mmHg [middle of 4 runs].

The compound `CC(C)(Oc1ccc(CNC(=O)c2cc(Cl)cc(Cl)c2)cc1)C(=O)O` gave a P50c in assay [1] of 19 mmHg. Further, the P50d in assay [2] was 48.5 mmHg and 47 mmHg and 46 mmHg.

The record behind these values is ChEMBL document CHEMBL1125253, “Allosteric modifiers of hemoglobin. 1. Design, synthesis, testing, and structure-allosteric activity relationship of novel hemoglobin oxygen affinity decreasing agents” (J Med Chem, 1991).
